Measurements taken from ChEMBL document CHEMBL1125825, “Hydrophobicity parameters for platinum complexes” (J Med Chem, 1991).

How the values were obtained:
[1] = Partition coefficient (logP); format: physicochemical; conditions: octanol/water
Summary of the method: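 Octanol/water shake-flask partitioning used equal phase volumes shaken at 300 agitations/min at 37 °C. Phases were separated at various times, and Pt in each phase was measured by graphite-furnace atomic absorption. P is the octanol Pt concentration divided by the aqueous Pt concentration, reported as log P, with the mean ± range of 6-10 independent experiments.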

[2] = system: P388; assay: Optimal dose evaluated for antitumor activity against P388 murine leukemia cells in female DBA/2 mice.; format: functional, cell-based; conditions: Mus musculus
Summary of the method: (§1)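 P388 murine leukemia model in female DBA/2 mice given 10^6 cells on day 0. A single treatment was given on day 1 with the platinum complex freshly dissolved in 0.4% Klucel. T/C is the median survival time of treated mice relative to untreated controls.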

[3] = organism: Mus musculus; assay: Median survival time of treated mice with respect to untreated controls.; format: functional, organism-based; summary of the method: as §1

Row | Substance | logP [1] | Optimal dose [2] [µmol/kg] | T/C [3] [%]
1 | cis-di-cyclopentyleamino,di-nitrate platinum (II) [listing 1 of 2 here] | -1.14 | – | –
2 | cis-di-pyridinium (4-methanol),di-nitrate platinum (II) | -2.13 | – | –
3 | cis-di-pyridinium (4-diaminomethane),di-nitrate platinum (II) [listing 1 of 2 here] | – | 495 | 110
4 | cis-di-amonium, di-nitarte platinum (II) [listing 1 of 2 here] | -3.36 | – | –
5 | cis-di-pyridinium,dinitrate platinum (II) [listing 1 of 2 here] | -1.59 | – | –
6 | cis-di-pyridinium (4-chloro),di-nitrate platinum (II) [listing 1 of 2 here] | -1.06 | – | –
7 | cis-di-pyridinium,dinitrate platinum (II) [listing 2 of 2 here] | – | 105 | 125
8 | cis-di-pyridinium (4-chloro),di-nitrate platinum (II) [listing 2 of 2 here] | – | 183 | 130
9 | cis-di-pyridinium (4-diaminomethane),di-nitrate platinum (II) [listing 2 of 2 here] | -0.83 | – | –
10 | cis-di-pyridinium (4-acetyle),di-nitrate platinum (II) | -1.41 | – | –
11 | cis-di-cycloheptylamino,di-nitrate platinum (II) [listing 1 of 2 here] | -0.35 | – | –
12 | cis-di-cyclohexylamino,di-nitrate platinum (II) [listing 1 of 2 here] | – | 97 | 173
13 | cis-di-cyclopentylamino, dichloro platinum (II) [listing 1 of 2 here] | – | 572 | 172
14 | CISPLATIN [listing 1 of 2 here] | – | 27 | 200
15 | cis-di-cyclohexylamino,di-nitrate platinum (II) [listing 2 of 2 here] | -0.91 | – | –
16 | cis-di-cyclopentyleamino,di-nitrate platinum (II) [listing 2 of 2 here] | – | 51 | 193
17 | cis-di-amonium, di-nitarte platinum (II) [listing 2 of 2 here] | – | 3.5 | 123
18 | cis-di-cycloheptylamino,di-nitrate platinum (II) [listing 2 of 2 here] | – | 92 | 133
19 | cis-di-cyclobutyleamino,di-chloro platinum (II) [listing 1 of 2 here] | – | 147 | 199
20 | cis-di-isopropyleamino,dichloro platinum (II) | -0.32 | – | –
21 | cis-di-methylamino,di-chloro platinum (II) [listing 1 of 2 here] | -1.68 | – | –
22 | cis-di-cyclobutyleamino,di-chloro platinum (II) [listing 2 of 2 here] | 0.36 | – | –
23 | cis-di-cyclopentylamino, dichloro platinum (II) [listing 2 of 2 here] | 0.81 | – | –
24 | cis-di-methylamino, di-nitrate platinum (II) [listing 1 of 2 here] | – | 26 | 161
25 | CISPLATIN [listing 2 of 2 here] | -2.19 | – | –
26 | cis-di-methylamino,di-chloro platinum (II) [listing 2 of 2 here] | – | 76 | 175
27 | cis-di-methylamino, di-nitrate platinum (II) [listing 2 of 2 here] | -3.28 | – | –
